Measurements reported in ChEMBL document CHEMBL1158163, “A re-examination of the difluoromethylenesulfonic acid group as a phosphotyrosine mimic for PTP1B inhibition” (Bioorg Med Chem, 2008).
Starred links: 1 amine or outer side, 2 acyl side, 3 side chain; linkers in the order of their positions; H or OH if unused. Non-standard residues stand in square brackets, D forms with d. Residues, ends and D or L forms follow the SMILES beside them. X1 = O=C([C@@H](Cc1cccc(C(F)(F)S(=O)(=O)O)c1)N[*:1])[*:2]; X3 = O=C([C@@H](Cc1cccc(C(F)(F)P(=O)(O)O)c1)N[*:1])[*:2]; X2 = O=C([C@@H](Cc1cccc(CS(=O)(=O)O)c1)N[*:1])[*:2]

Target: T1, Tyrosine-protein phosphatase non-receptor type 1 (Homo sapiens, UniProt P18031)
T1 sequence (P18031 whole entry): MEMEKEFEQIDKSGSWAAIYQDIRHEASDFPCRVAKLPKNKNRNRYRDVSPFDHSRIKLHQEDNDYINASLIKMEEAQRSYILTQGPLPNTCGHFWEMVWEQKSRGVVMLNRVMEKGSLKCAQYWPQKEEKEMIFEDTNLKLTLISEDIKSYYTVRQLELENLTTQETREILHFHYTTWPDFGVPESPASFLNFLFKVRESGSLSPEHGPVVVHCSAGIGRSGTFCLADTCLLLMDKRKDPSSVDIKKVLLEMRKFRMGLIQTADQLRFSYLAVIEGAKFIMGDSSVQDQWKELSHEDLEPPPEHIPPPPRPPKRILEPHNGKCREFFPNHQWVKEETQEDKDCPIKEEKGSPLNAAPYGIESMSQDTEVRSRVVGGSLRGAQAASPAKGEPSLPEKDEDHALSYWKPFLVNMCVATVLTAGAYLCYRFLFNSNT
Assay: Inhibition of human PTP1B expressed in Escherichia coli BL21(DE3) cells
In short: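 IC50 assay at 25 °C in 50 mM Bis–Tris HCl pH 6.3 with 2% glycerol, 0.1% Triton X-100, 4% DMSO, 4.5 mM DTT, 1.8 mM EDTA (final). DiFMUP substrate at Km (5 µM). Reaction started by adding PTP1B. DiFMU fluorescence (ex 360/em 460 nm) followed for 10 min. Initial rates Vi/Vo fitted semi-log to Vi = Vo/[1+([I]/IC50)^S]+B.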

Q: `NS(=O)(=O)c1cc(-c2ccc(CSCc3ccc(C(F)(F)P(=O)(O)O)c(Br)c3)cc2)ccc1Br` was tested. Which IC50 did it give?
A: 0.006 µM

Q: What does the source list for `NS(=O)(=O)c1cc(-c2ccc(CSCc3ccc(C(F)(F)S(=O)(=O)O)c(Br)c3)cc2)ccc1Br`?
A: IC50: 13 µM; Ki: 10.6 µM

Q: How did the IC50 turn out when `NS(=O)(=O)c1cc(-c2ccc(CSCc3ccc(CS(=O)(=O)O)c(Br)c3)cc2)ccc1Br` was run?
A: 19 µM

Q: And the Ki?
A: 10.3 µM

Q: What does the source list for `NS(=O)(=O)C(F)(F)c1cc(-c2ccc(CSCc3ccc(C(F)(F)P(=O)(O)O)c(Br)c3)cc2)ccc1Br`?
A: IC50: 0.03 µM; Ki: 0.024 µM

Q: Which IC50 does the source give for `NS(=O)(=O)C(F)(F)c1cc(-c2ccc(CSCc3ccc(C(F)(F)S(=O)(=O)O)c(Br)c3)cc2)ccc1Br` here?
A: 6 µM

Q: What about the Ki of the same molecule?
A: 3.3 µM

Q: With `O=P(O)(O)C(F)(F)c1ccc2ccccc2c1` as the molecule, how does the IC50 read?
A: 35 µM

Q: `CC(C)C[C@H](NC(=O)[C@@H](Cc1cccc(C(F)(F)S(=O)(=O)O)c1)NC(=O)[C@H](CCC(=O)O)NC(=O)[C@H](CC(=O)O)NC(=O)[C@H](C)NC(=O)[C@@H](N)CC(=O)O)C(N)=O` (H-DADE[X1]L-NH2) was tested. Which IC50 did it give?
A: 10 µM

Q: For `CC(C)C[C@H](NC(=O)[C@@H](Cc1cccc(CS(=O)(=O)O)c1)NC(=O)[C@H](CCC(=O)O)NC(=O)[C@H](CC(=O)O)NC(=O)[C@H](C)NC(=O)[C@@H](N)CC(=O)O)C(N)=O` (H-DADE[X2]L-NH2), which IC50 is on record?
A: 44 µM

Q: For `CC(C)C[C@H](NC(=O)[C@@H](Cc1cccc(C(F)(F)P(=O)(O)O)c1)NC(=O)[C@H](CCC(=O)O)NC(=O)[C@H](CC(=O)O)NC(=O)[C@H](C)NC(=O)[C@@H](N)CC(=O)O)C(N)=O` (H-DADE[X3]L-NH2), which Ki is on record?
A: 0.024 µM
